Data set [1] concerns the target T1, angiotensin I-converting enzyme (ACE) (Oryctolagus cuniculus, UniProt P12822).
T1 sequence (P12822 34-1310): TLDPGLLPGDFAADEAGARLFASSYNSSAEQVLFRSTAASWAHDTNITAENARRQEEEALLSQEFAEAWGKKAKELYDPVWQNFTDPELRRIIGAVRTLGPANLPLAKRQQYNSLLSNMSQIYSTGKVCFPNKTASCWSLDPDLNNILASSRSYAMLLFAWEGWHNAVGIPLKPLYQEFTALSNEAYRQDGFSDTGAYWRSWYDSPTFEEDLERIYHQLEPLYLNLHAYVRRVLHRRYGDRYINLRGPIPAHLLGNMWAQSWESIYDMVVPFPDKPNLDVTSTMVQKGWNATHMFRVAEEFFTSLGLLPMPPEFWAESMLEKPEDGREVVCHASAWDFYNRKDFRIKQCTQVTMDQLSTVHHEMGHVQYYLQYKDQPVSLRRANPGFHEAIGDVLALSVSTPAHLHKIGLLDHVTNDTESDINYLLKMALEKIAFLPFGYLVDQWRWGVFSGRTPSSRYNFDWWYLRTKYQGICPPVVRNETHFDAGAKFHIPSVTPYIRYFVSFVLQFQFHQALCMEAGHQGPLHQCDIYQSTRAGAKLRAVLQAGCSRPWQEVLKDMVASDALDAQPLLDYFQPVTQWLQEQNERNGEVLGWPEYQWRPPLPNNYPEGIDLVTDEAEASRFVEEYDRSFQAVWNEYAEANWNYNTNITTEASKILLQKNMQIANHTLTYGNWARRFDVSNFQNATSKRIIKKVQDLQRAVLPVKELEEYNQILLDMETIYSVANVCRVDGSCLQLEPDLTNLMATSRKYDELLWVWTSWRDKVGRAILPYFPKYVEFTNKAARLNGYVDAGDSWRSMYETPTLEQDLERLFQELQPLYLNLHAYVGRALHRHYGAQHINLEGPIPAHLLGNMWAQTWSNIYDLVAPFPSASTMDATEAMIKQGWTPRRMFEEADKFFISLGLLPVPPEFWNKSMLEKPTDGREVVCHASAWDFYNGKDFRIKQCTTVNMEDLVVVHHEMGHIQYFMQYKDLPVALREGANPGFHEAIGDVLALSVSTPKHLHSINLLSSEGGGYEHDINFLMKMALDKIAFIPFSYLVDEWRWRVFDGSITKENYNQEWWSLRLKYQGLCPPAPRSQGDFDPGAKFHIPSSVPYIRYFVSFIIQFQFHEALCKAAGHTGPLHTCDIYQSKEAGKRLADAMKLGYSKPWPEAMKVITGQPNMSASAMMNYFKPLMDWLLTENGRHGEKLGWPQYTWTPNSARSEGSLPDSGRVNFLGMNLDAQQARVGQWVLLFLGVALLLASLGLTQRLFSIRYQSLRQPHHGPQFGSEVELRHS
In words: ACE inhibition pattern by Lineweaver-Burk plots. As to conditions: substrate HHL. The data set is classed as biochemical. The method in brief:
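ACE kept constant while test compound (in 0.1% DMSO) and HHL substrate were both varied. Enzyme and compound were pre-incubated 10 min at 37℃, then HHL in 50 mM sodium borate with 500 mM NaCl, pH 8.3, was added for 60 min at 37℃. Stopped with 1 M HCl; hippuric acid extracted into ethyl acetate, dried, redissolved in water, A228. 0.1% DMSO control. Lineweaver-Burk plots, mean ± SD of three determinations.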

For data set [2], the system named is EAhy926 cells. Nature of the data set: Nitric oxide. It is filed as cell-based, human. Particulars: 24 h, P < 0.05. The method in brief: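 EAhy926 cells at 1.5 × 10^5 cells/well were treated 24 h with a range of test compound concentrations in 0.1% DMSO, with 0.1% DMSO as control. Supernatant nitrite: supernatant mixed 1:1 with Griess reagent (0.1% N-(1-naphthyl)-ethylenediamine, 1% sulfanilamide in 5% phosphoric acid), 10 min at room temperature, A550 against a sodium nitrite standard curve. Mean ± SD of three determinations; one-way ANOVA with Duncan's test, P < 0.05.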

In data set [3] the test system is EAhy926 cells. In words: Cell viability, MTT assay. The data set is classed as cell-based, human. The method in brief:
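EAhy926 cells grown in DMEM with 10% heat-inactivated calf serum, penicillin and streptomycin at 37℃, 5% CO2. Seeded at 1.0 × 10^5 cells/ml, held 16 h, then exposed 24 h to a range of test compound concentrations in 0.1% DMSO. MTT (2 mg/ml stock) added for 4 h; formazan dissolved in DMSO, A540. Viability as % of 0.1% DMSO control; mean ± SD of three determinations.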
A general note: Tetrazolium dyes change colour on reduction, which living cells bring about.

Data set [4] has as its system glycosidases from the viscera of the turban shell Turbo cornutus. Particulars: cited from earlier work.

These results are taken from PMC3085808 (Nutrition Research and Practice, 2011).

Consider `Oc1cc(O)cc(Oc2c(O)cc(O)c3c2Oc2c(O)cc(Oc4c(O)cc(Oc5c(O)cc(O)c6c5Oc5c(O)cc(O)cc5O6)cc4O)cc2O3)c1` [Dieckol, dieckol], for which the ACE inhibition mode entry in data set [1] is given as “non-competitive inhibitor”. The “Concentrations with inducible effect on the production of NO” value in data set [2] is “higher than 0.27 mM”. Also, the Cytotoxic effect result in data set [3] is recorded as “no cytotoxic effect”. Also, in data set [3] (24 h, all of the concentrations used), the “Survival rate of cells” value is listed as “higher than 95%”. The Glycosidase inhibition mode result in data set [4] is recorded as “non-competitive inhibitor”.
